Laboratory results from ChEMBL document CHEMBL2176987, “Property-based optimization of hydroxamate-based γ-lactam HDAC inhibitors to improve their metabolic stability and pharmacokinetic profiles” (J Med Chem, 2012).

Experiments:
[1] = Metabolic stability in ICR mouse liver microsomes at 1 uM measured at 30 min in absence of NADPH; format: ADME, Microsome; settings: read-out: Stability
Outline: (§1)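 Test compound at 1 μM incubated with female ICR mouse liver microsomes (0.5 mg protein/mL) for 30 min at 37 °C, with or without NADPH. Result reported as % parent remaining at 30 min.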

[2] = Metabolic stability in ICR mouse liver microsomes at 1 uM measured at 30 min in presence of NADPH; format: ADME, Microsome; settings: read-out: Stability; outline: as §1
[3] = Lipophilicity, log D of the compound; format: physicochemical; settings: octanol/water
[4] = Passive permeability of the compound by PAMPA; format: ADME; settings: read-out: permeability
Outline: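 PAMPA passive diffusion with compound at a final concentration of 200 μM. Effective permeability Pe (nm/s) and membrane retention R (%) reported. Ranitidine and metoprolol served as controls.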

[5] = Tmax in Balb/c mouse at 30 mg/kg, po; format: ADME, organism-based; parameters: dose 30 mg/kg, route oral; settings: in vivo
Outline: (§2)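 Balb/c mice dosed iv at 10 mg/kg or orally (20 or 30 mg/kg). Plasma concentration–time profiles averaged over three animals per time point. Parameters come from noncompartmental analysis. Oral AUC runs 0–5 h and iv AUC runs 0 to infinity.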

NUGC-3 = test: Cytotoxicity against human NUGC3 cells assessed as growth inhibition by SRB assay; format: functional
[6] = Volume of distribution at steady state in Balb/c mouse at 10 mg/kg, iv; format: ADME, organism-based; parameters: dose 10 mg/kg, route intravenous; settings: in vivo, read-out: Vdss; outline: as §2
[7] = Cmax in Balb/c mouse at 30 mg/kg, po; format: ADME, organism-based; parameters: dose 30 mg/kg, route oral; settings: in vivo; outline: as §2
HCT-15 = test: Cytotoxicity against human HCT15 cells assessed as growth inhibition by SRB assay; format: functional
[8] = AUC (0 to 5 hrs) in Balb/c mouse at 30 mg/kg, po; format: ADME, organism-based; parameters: dose 30 mg/kg, route oral; settings: plasma; outline: as §2
[9] = AUC (0 to infinity) in Balb/c mouse at 10 mg/kg, iv; format: ADME, organism-based; parameters: time infinity, dose 10 mg/kg, route intravenous; settings: plasma; outline: as §2
[10] = Half life in Balb/c mouse at 30 mg/kg, po; format: ADME, organism-based; parameters: dose 30 mg/kg, route oral; settings: in vivo; outline: as §2
[11] = Apparent permeability across apical to basolateral side in human Caco2 cells at 100 uM; format: ADME, cell-based; settings: Caco-2
PC-3 = test: Cytotoxicity against human PC3 cells assessed as growth inhibition by SRB assay; format: functional, cell-based
[12] = Half life in Balb/c mouse at 10 mg/kg, iv; format: ADME, organism-based; parameters: dose 10 mg/kg, route intravenous; settings: in vivo; outline: as §2
NCI-H23 = test: Cytotoxicity against human NCI-H23 cells assessed as growth inhibition by SRB assay; format: functional
[13] = Clearance in Balb/c mouse at 10 mg/kg, iv; format: ADME, organism-based; parameters: dose 10 mg/kg, route intravenous; settings: in vivo; outline: as §2
ACHN = test: Cytotoxicity against human ACHN cells assessed as growth inhibition by SRB assay; format: functional
MDA-MB-231 = test: Cytotoxicity against human MDA-MB-231 cells assessed as growth inhibition by SRB assay; format: functional
[14] = Oral bioavailability in Balb/c mouse at 30 mg/kg; format: ADME, organism-based; settings: in vivo; outline: as §2
[15] = Inhibition of HDAC by fluorescence assay
[16] = Cmax in Balb/c mouse at 20 mg/kg, po; format: ADME, organism-based; parameters: dose 20 mg/kg, route oral; settings: in vivo; outline: as §2
[17] = AUC (0 to 5 hrs) in Balb/c mouse at 20 mg/kg, po; format: ADME, organism-based; parameters: dose 20 mg/kg, route oral; settings: plasma; outline: as §2
[18] = Oral bioavailability in Balb/c mouse at 20 mg/kg; format: ADME, organism-based; settings: in vivo; outline: as §2
[19] = Tmax in Balb/c mouse at 20 mg/kg, po; format: ADME, organism-based; parameters: dose 20 mg/kg, route oral; settings: in vivo; outline: as §2
[20] = Half life in Balb/c mouse at 20 mg/kg, po; format: ADME, organism-based; parameters: dose 20 mg/kg, route oral; settings: in vivo; outline: as §2

Row | SMILES | remaining at 0.5 h, 1 µM [1] | remaining at 0.5 h, 1 µM [2] | logD [3] | Papp [4] | GI50 (NUGC-3) | GI50 (HCT-15) | GI50 (PC-3) | GI50 (NCI-H23) | GI50 (ACHN) | GI50 (MDA-MB-231) | IC50 [15] | further results
1 | CC(C)(C)c1ccc(CCN2CC=C(CCC(=O)NO)C2=O)cc1 | 51% | 38.1% | 2.25 | 6.53 ×10⁻⁶ cm/s |  |  |  |  |  |  |  | 
2 | CC(C)(C)c1ccc(CCCN2CC=C(CCC(=O)NO)C2=O)cc1 | 57.6% | 35.3% | 2.7 | 1.5 ×10⁻⁶ cm/s |  |  |  |  |  |  |  | 
3 | O=C(CCC1=CCN(CCCCc2ccc(Cl)cc2)C1=O)NO | 34.6% | 24.9% | 2.17 | 0.494 ×10⁻⁶ cm/s |  |  |  |  |  |  |  | 
4 | O=C(CCC1=CCN(Cc2ccc(F)cc2)C1=O)NO | 91.4% | 87.7% | 0.571 | 1.93 ×10⁻⁶ cm/s | 6.06 µM | 4.07 µM | 5.31 µM | 4.67 µM | 5.99 µM | 1.94 µM | 0.06 µM | Tmax [5]: 0.25 h; Vd [6]: 1.8 L/kg; Cmax [7]: 2300 ng/mL; AUC(0-t) at 4 h [8]: 1180 ng·h/mL; AUC(0-inf) [9]: 1280 ng·h/mL; half-life [10]: 1.1 h; Papp A→B at 100 µM [11]: 7.8 ×10⁻⁶ cm/s; half-life [12]: 2.6 h; clearance [13]: 130 mL/min/kg; bioavailability [14]: 30.6%
5 | O=C(CCC1=CCN(Cc2ccc(Br)cc2)C1=O)NO | 100% | 84% | 1.26 | 1.02 ×10⁻⁶ cm/s |  |  |  |  |  |  |  | Tmax [5]: 0.15 h; Vd [6]: 4.1 L/kg; Cmax [7]: 2710 ng/mL; AUC(0-t) at 4 h [8]: 3110 ng·h/mL; AUC(0-inf) [9]: 2330 ng·h/mL; half-life [10]: 3.1 h; half-life [12]: 2.8 h; clearance [13]: 71.7 mL/min/kg; bioavailability [14]: 44.6%
6 | CC(C)(C)c1ccc(CN2CC=C(CCC(=O)NO)C2=O)cc1 | 79% | 58.2% | 2.1 | 2.19 ×10⁻⁶ cm/s | 0.72 µM | 0.57 µM | 1.83 µM | 0.42 µM | 0.86 µM | 0.69 µM | 0.1 µM | Cmax [16]: 462 ng/mL; AUC(0-t) at 4 h [17]: 739 ng·h/mL; bioavailability [18]: 10.7%; Vd [6]: 1.6 L/kg; AUC(0-inf) [9]: 3440 ng·h/mL; Tmax [19]: 0.25 h; half-life [12]: 7.8 h; clearance [13]: 48.3 mL/min/kg; half-life [20]: 13.6 h
7 | O=C(CCC1=CCN(Cc2cc(C(F)(F)F)cc(C(F)(F)F)c2)C1=O)NO | 40.5% | 35.7% | 2.4 | 2.83 ×10⁻⁶ cm/s |  |  |  |  |  |  |  | 
8 | N#Cc1cccc(CN2CC=C(CCC(=O)NO)C2=O)c1 |  |  | 0.236 |  | 4.12 µM | > 10 µM | 7.92 µM | 4.08 µM | 7.75 µM | 3.6 µM | 0.16 µM | 
9 | N#Cc1ccc(CN2CC=C(CCC(=O)NO)C2=O)cc1 |  |  | 0.197 |  | > 10 µM | > 10 µM | > 10 µM | 2.32 µM | > 10 µM | 5.38 µM | 0.15 µM | 
10 | O=C(CCC1=CCN(CCc2cccc([N+](=O)[O-])c2)C1=O)NO |  |  | 0.633 |  | 6.57 µM | > 10 µM | 8.69 µM | 4.39 µM | 5.7 µM | 3.18 µM | 1.08 µM | 
11 | O=C(CCC1=CCN(CCc2ccc([N+](=O)[O-])cc2)C1=O)NO |  |  | 0.594 |  | > 10 µM | > 10 µM | > 10 µM | 7.8 µM | 8.96 µM | 4.97 µM | 1.47 µM | 
